From ChEMBL document CHEMBL1134782, “Synthesis of 1-benzyl-3-(5'-hydroxymethyl-2'-furyl)indazole analogues as novel antiplatelet agents” (J Med Chem, 2001)
pIC50: −log10 of the molar value.

Legend:
[1] = Inhibition of platelet aggregation induced by thrombin (0.1 unit/ml); assay type: functional
Method in brief: (§1)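 Platelets were preincubated with test compound at 37 °C for 1 min. Values are mean ± SE from three to six separations. Aspirin served as positive control.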

[2] = Inhibition of platelet aggregation induced by Collagen (10 uM); assay type: functional; conditions: in the assay text read “10 ug/mL” for “10 uM”; method in brief: as §1
[3] = inhibition of platelet aggregation induced by PAF (2 ng/mL); assay type: functional; method in brief: as §1
[4] = Inhibition of platelet aggregation induced by AA (100 uM); assay type: functional; method in brief: as §1
[5] = Inhibition of platelet aggregation induced by Collagen (10 ug/mL)
[6] = Inhibition of platelet aggregation induced by PAF (2 ng/mL); assay type: functional; method in brief: as §1
[7] = molecular target: T1, cGMP-specific 3',5'-cyclic phosphodiesterase (Homo sapiens, UniProt O76074); assay: (§2) Inhibition of PDE5 from platelets
Method in brief: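 PDE activity fraction incubated with [3H]cGMP as substrate and a range of test-compound concentrations at 37 °C for 10 min. IBMX served as positive control.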

[8] = molecular target: T2, Soluble guanylate cyclase (Homo sapiens) (UniProt Q02153+O75343+P33402+Q02108); assay: sGC activation was determined in the presence of [alpha-32P]GTP at a concentration of 82 uM; assay type: protein-complex assay
Method in brief: (§3)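 Soluble guanylate cyclase source was the supernatant fraction of platelet homogenate. It was incubated with [α-32P]GTP and 82 μM test compound at 37 °C for 10 min. Activity was expressed as pmol cGMP/min/mg protein.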

[9] = molecular target: T2, Soluble guanylate cyclase (Homo sapiens); assay: […] was determined in the presence of [alpha-32P]GTP at a concentration of 82 uM; assay type: protein-complex assay; method in brief: as §3
[10] = molecular target: T1, cGMP-specific 3',5'-cyclic phosphodiesterase; assay: as §2; remark: listed apart in the source
Method in brief: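 PDE activity fraction incubated with [3H]cGMP as substrate and a range of test-compound concentrations at 37 °C for 10 min. […] IBMX served as positive control.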

| Compound | pIC50 [1] | pIC50 [2] | pIC50 [3] | pIC50 [4] | pIC50 [5] | pIC50 [6] | pIC50 [7] | Activity (pM of cGMP (min)-1 (mg of protein)-1) [8] | Activity (pM of cGMP (min)-1 (mg of protein)-1) [9] | pIC50 [10] |
| --- | --- | --- | --- | --- | --- | --- | --- | --- | --- | --- |
| Cc1ccc2c(-c3ccc(C(=O)O)o3)nn(Cc3ccccc3)c2c1 | < 3.57 | 3.74 | < 3.57 | 3.82 |  |  |  |  |  |  |
| COC(=O)c1ccc(-c2nn(Cc3ccccc3)c3cc(F)ccc23)o1 | < 3.57 |  |  | 4.03 | 4.00 | 3.83 |  |  |  |  |
| COCc1ccc(-c2nn(Cc3ccccc3)c3cc(F)ccc23)o1 | 3.94 | 4.19 |  | 4.34 |  | 3.96 | 5.41 | 41.8 |  |  |
| CCOC(=O)c1ccc(-c2nn(Cc3ccccc3)c3ccccc23)cc1 | 4.53 | 3.67 |  | 3.73 |  | 3.79 |  |  |  |  |
| COCc1ccc(-c2nn(Cc3ccccc3)c3cc(OC)ccc23)o1 | 3.59 | 3.94 | 3.75 | 3.97 |  |  |  |  |  |  |
| O=C(O)c1ccc(-c2nn(Cc3ccccc3)c3ccccc23)cc1 | < 3.57 | 3.81 | 3.75 | 3.89 |  |  |  |  |  |  |
| COCc1ccc(-c2nn(Cc3ccccc3)c3ccccc23)o1 | 3.84 | 5.18 |  | 5.09 |  | 4.59 | 4.86 | 32 |  |  |
| OCc1ccc(-c2[nH]nc3ccccc23)o1 | < 3.57 | < 3.57 | < 3.57 | 4.00 |  |  |  |  |  |  |
| O=C(O)c1cccc(-c2nn(Cc3ccccc3)c3ccccc23)c1 | < 3.57 | 3.83 | 3.63 | 3.81 |  |  |  |  |  |  |
| OCc1ccc(-c2nn(Cc3ccccc3)c3ccccc23)cc1 | 3.72 | 3.91 | 3.84 | 4.00 |  |  |  |  |  |  |
| OCc1ccc(-c2nn(-c3ccccc3)c3ccccc23)o1 | 3.80 | 4.86 |  | 4.75 |  | 3.84 | 4.44 | 27.8 |  |  |
| CCN(CC)Cc1ccc(-c2nn(Cc3ccccc3)c3ccccc23)o1 | 3.99 | 4.30 |  | 4.25 |  | 4.25 | 4.20 | 17.9 |  |  |
| Cc1ccc2c(-c3ccc(CO)o3)nn(Cc3ccccc3)c2c1 | 3.83 | 4.34 |  | 4.31 |  | 4.14 | 5.08 | 35.1 |  |  |
| Cc1ccc(-c2nn(Cc3ccccc3)c3ccccc23)o1 | 4.40 | 4.56 | 4.40 | 4.33 |  |  | 4.65 |  | 30.9 |  |
| COCc1ccc(-c2nn(Cc3ccccc3)c3cc4c(cc23)OCO4)o1 | < 3.57 | 3.95 | 3.71 | 3.99 |  |  |  |  |  |  |
| O=C(O)c1ccc(-c2nn(Cc3ccccc3)c3cc(F)ccc23)o1 | < 3.57 | 3.75 | < 3.57 | 3.92 |  |  |  |  |  |  |
| OCc1cccc(-c2nn(Cc3ccccc3)c3ccccc23)c1 | < 3.57 | 4.01 |  | 4.29 |  | 3.76 |  |  |  |  |

| Compound | pIC50 [1] | pIC50 [2] | pIC50 [3] | pIC50 [4] | pIC50 [5] | pIC50 [6] | pIC50 [7] | Activity (pM of cGMP (min)-1 (mg of protein)-1) [8] | Activity (pM of cGMP (min)-1 (mg of protein)-1) [9] | pIC50 [10] |
| --- | --- | --- | --- | --- | --- | --- | --- | --- | --- | --- |
| COCc1ccc(-c2nn(Cc3ccccc3)c3cc(C)ccc23)o1 | 3.90 | 4.23 |  | 4.49 |  | 4.12 |  | 22.1 |  |  |
| COC(=O)c1ccc(-c2nn(Cc3ccccc3)c3cc(OC)ccc23)o1 | < 3.57 | 3.80 |  | 4.03 |  | < 3.57 |  |  |  |  |
| COC(=O)c1ccc(-c2nn(Cc3ccccc3)c3cc(C)ccc23)o1 | < 3.57 | 4.11 |  | 4.19 |  | < 3.57 |  |  |  |  |
| CCOC(=O)c1cccc(-c2nn(Cc3ccccc3)c3ccccc23)c1 | < 3.57 | 3.84 | < 3.57 | 3.90 |  |  |  |  |  |  |
| COC(=O)c1ccc(-c2nn(Cc3ccccc3)c3ccccc23)o1 | < 3.57 | 3.79 |  | 4.09 |  | < 3.57 |  |  |  |  |
| O=C(O)c1ccc(-c2nn(-c3ccccc3)c3ccccc23)o1 | < 3.57 | < 3.57 | < 3.57 | < 3.57 |  |  |  |  |  |  |
| O=C(O)c1ccc(-c2nn(Cc3ccccc3)c3cc4c(cc23)OCO4)o1 | < 3.57 | 3.82 | < 3.57 | 3.83 |  |  |  |  |  |  |
| COc1ccc2c(-c3ccc(C(=O)O)o3)nn(Cc3ccccc3)c2c1 | < 3.57 | 3.85 | < 3.57 | 3.82 |  |  |  |  |  |  |
| CC(C)Cn1c(=O)n(C)c(=O)c2[nH]cnc21 [ISOBUTYLMETHYLXANTHINE] |  |  |  |  |  |  |  |  |  | 4.20 |
| COc1ccc2c(-c3ccc(CO)o3)nn(Cc3ccccc3)c2c1 | 3.77 | 4.33 |  | 4.30 |  | 4.05 |  | 39.9 |  |  |
| COC(=O)c1ccc(-c2nn(Cc3ccccc3)c3cc4c(cc23)OCO4)o1 | 3.59 | 3.77 | 3.60 | 3.87 |  |  |  |  |  |  |
| O=C(O)c1ccc(-c2nn(Cc3ccccc3)c3ccccc23)o1 | < 3.57 | 4.12 |  | 4.08 |  | < 3.57 |  |  |  |  |
| OCc1ccc(-c2nn(Cc3ccccc3)c3cc4c(cc23)OCO4)o1 | 3.62 |  |  | 4.02 | 3.98 | 3.79 |  |  |  |  |
| OCc1ccc(-c2nn(Cc3ccccc3)c3cc(F)ccc23)o1 | 3.66 | 4.60 |  | 4.66 |  | 4.27 | 4.85 | 37.2 |  |  |
| COC(=O)c1ccc(-c2nn(-c3ccccc3)c3ccccc23)o1 | < 3.57 | 4.74 |  | 4.97 |  | < 3.57 |  |  |  |  |
| CC(=O)Oc1ccccc1C(=O)O [ASPIRIN] | < 3.57 | < 3.57 |  | 4.70 |  | < 3.57 |  |  |  |  |
| OCc1ccc(-c2nn(Cc3ccccc3)c3ccccc23)o1 | 3.76 | 4.27 |  | 4.27 |  | 4.06 | 4.50 | 44.6 |  |  |
